Measurements from ChEMBL document CHEMBL1157696, “New oxapolycyclic cage amines with NMDA receptor antagonist and trypanocidal activities” (Bioorg Med Chem, 2010).
The source made the active and inactive calls. No cut-off for these calls is given here.

How the values were obtained:
[1] = molecular target: Glutamate NMDA receptor; test: Antagonist activity at NMDA receptor in rat cerebellar granule neurons assessed as inhibition of NMDA-induced increase in intracellular calcium level by fluorometric assay; type: functional, cell-based
How it was run: (§1)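 Primary cerebellar granule neuron cultures on poly-L-lysine-coated glass coverslips, used after 7–14 days in vitro. Cells loaded with 6 µM Fura-2 AM for 45 min, then read fluorometrically in Locke-Hepes buffer at 37 °C under mild agitation. Cumulative increasing compound concentrations added after glutamate (100 µM, with 10 µM glycine) or NMDA challenge. Inhibition percentages fitted by variable-slope non-linear regression. At least three experiments on three culture batches.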

[2] = system: Trypanosoma brucei; test: Trypanocidal activity against Trypanosoma brucei 427 bloodstream form assessed as decrease in cell density at 5 ug/mL after 48 hrs by hemocytometry; type: functional, organism-based
[3] = molecular target: Glutamate NMDA receptor; test: Antagonist activity at NMDA receptor in rat cerebellar granule neurons assessed as inhibition of glutamate-induced increase in intracellular calcium level by fluorometric assay; type: functional, cell-based; how it was run: as §1
[4] = system: Trypanosoma brucei; test: Trypanocidal activity against Trypanosoma brucei 427 bloodstream form assessed as decrease in cell density after 48 hrs by hemocytometry; type: functional, organism-based; settings: Trypanosoma brucei, 427, 48 h
How it was run: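 Bloodstream-form T. brucei strain 427 kept at 37 °C in modified Iscove's medium, pH 7.4. Parasites grown 48 h across a range of drug concentrations, starting at 0.5 × 10⁴ cells/mL. Densities counted by hemocytometer and expressed as percent of control growth to derive IC50 and IC90. Performed in triplicate.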

[5] = system: Trypanosoma brucei; test: Ratio of compound to amantadine activity against Trypanosoma brucei 427 bloodstream form; type: functional
[6] = species: Mus musculus; test: Inhibition of MAO in mouse cortex at 50 uM by tube luminometry
How it was run: (§2)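 MAO-Glo luminescent assay of non-specific MAO activity. Enzyme source was a crude mitochondrial preparation from NIH Swiss mouse cortex. Compounds tested at 10 and 50 µM.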

[7] = species: Mus musculus; test: Inhibition of MAO in mouse cortex at 10 uM by tube luminometry; how it was run: as §2

## CN(C)C12CC3CC(C)(CC(C1)c1ccccc13)O2
[1]
  IC50: 3.9 µM
[2]
  Activity: inactive
[3]
  IC50: 7.7 µM

## CN(C)C12CC3CC(CC(C1)c1ccccc13)O2
[1]
  IC50: 3.8 µM
[2]
  Activity: inactive
[3]
  IC50: 39 µM

## CN(Cc1ccccc1)C12CC3CC(CC(C1)c1ccccc13)O2
[1]
  IC50: > 200 µM
[2]
  Activity: inactive
[3]
  IC50: > 500 µM

## CCC12CC3CC(NCc4ccccc4)(CC(C1)c1ccccc13)O2
[1]
  IC50: > 200 µM
[4]
  IC50: 13.9 µM
  IC90: 19.9 µM
[3]
  IC50: > 500 µM
[5]
  Ratio: >=10

## C#CCN(CC#C)C12CC3CC(CC)(CC(C1)c1ccccc13)O2
[1]
  IC50: > 200 µM
[6]
  inhibition: inactive
[7]
  inhibition: inactive
[4]
  IC50: 14.6 µM
  IC90: 24.1 µM
[3]
  IC50: > 500 µM
[5]
  Ratio: >=10

## CNC12CC3CC(CC(C1)c1ccccc13)O2
[1]
  IC50: 6 µM
[2]
  Activity: inactive
[3]
  IC50: 28 µM

## c1ccc2c(c1)C1CC3CC2CC(N2CCCCC2)(C1)O3
[1]
  IC50: 30 µM
[3]
  IC50: 168 µM

## NC(=O)CNC12CC3CC(CC(C1)c1ccccc13)O2
[1]
  IC50: > 200 µM
[6]
  inhibition: inactive
[7]
  inhibition: inactive
[2]
  Activity: inactive
[3]
  IC50: > 500 µM

## C#CCNC12CC3CC(CC(C1)c1ccccc13)O2
[1]
  IC50: 34 µM
[6]
  inhibition: inactive
[7]
  inhibition: inactive
[2]
  Activity: inactive
[3]
  IC50: 115 µM

## C#CCNC12CC3CC(CC)(CC(C1)c1ccccc13)O2
[1]
  IC50: > 200 µM
[6]
  inhibition: inactive
[7]
  inhibition: inactive
[4]
  IC50: 15.2 µM
  IC90: 25.6 µM
[3]
  IC50: > 500 µM
[5]
  Ratio: >=10

## CC12CC3CC(C)(C1)CC(N)(C3)C2 [MEMANTINE]
[4]
  IC50: 13.8 µM
  IC90: 21.4 µM

## CCC12CC3CC(N)(CC(C1)c1ccccc13)O2
[1]
  IC50: > 200 µM
[2]
  Activity: inactive
[3]
  IC50: > 500 µM

## CCN(CC)C12CC3CC(C)(CC(C1)c1ccccc13)O2
[1]
  IC50: 7.7 µM
[2]
  Activity: inactive
[3]
  IC50: 22 µM

## CCN(CC)C12CC3CC(CC(C1)c1ccccc13)O2
[1]
  IC50: 14 µM
[3]
  IC50: 96 µM

## NC12CC3CC(CC(C1)c1ccccc13)O2
[1]
  IC50: 35 µM
[2]
  Activity: inactive
[3]
  IC50: 408 µM

## CC(N)C12CC3CC(CC(C3)C1)C2 (stereo not given) [RIMANTADINE]
[4]
  IC90: 14 µM

## c1ccc(CNC23CC4CC(CC(C2)c2ccccc24)O3)cc1
[1]
  IC50: > 200 µM
[2]
  Activity: inactive
[3]
  IC50: > 500 µM

## C#CCN(CC#C)C12CC3CC(CC(C1)c1ccccc13)O2
[1]
  IC50: > 200 µM
[6]
  inhibition: inactive
[7]
  inhibition: inactive
[2]
  Activity: inactive
[3]
  IC50: > 500 µM

## CC12CC3CC(N)(CC(C1)c1ccccc13)O2
[1]
  IC50: 98 µM
[2]
  Activity: inactive
[3]
  IC50: 167 µM

## c1ccc(CN(Cc2ccccc2)C23CC4CC(CC(C2)c2ccccc24)O3)cc1
[1]
  IC50: > 200 µM
[2]
  Activity: inactive
[3]
  IC50: > 500 µM

## C#CCN(C)[C@H](C)Cc1ccccc1
[7]
  inhibition: 85.5%

## c1ccc(CCNC23CC4CC(CC(C2)c2ccccc24)O3)cc1
[1]
  IC50: > 200 µM
[2]
  Activity: inactive
[3]
  IC50: > 500 µM
